# Measured values reported in PMC4084610 (Advances in pharmacology (San Diego, Calif.), 2014).
# Entries after “also recorded” stand apart in the source; their conditions may differ. Read-outs that look alike come from different tables or passages of the source.
# Key:
# VMAT2 [1] = target: T1, VMAT2 (Rattus norvegicus, UniProt Q01827); assay type: binding; details: whole rat brain vesicles, mean±SEM; for Ki: read-out: [3H]DTBZ binding Ki, 5 nM [3H]DTBZ
# [2] = test system: METH-evoked DA release from striatal slices; assay: Inhibition of METH-evoked DA release from superfused striatal slices; assay type: cell-based, rat; details: for Imax for inhibition of METH-evoked DA release / IC50: METH 5 μM, total DA overflow, striatal slices; for Effect of analog alone on fractional DA release: analog alone in superfusion buffer, 0.3–30 μM; for IC50: read-out: IC50 for inhibition of METH-evoked DA release
# Method in brief: (§1)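 Rat coronal striatal slices are preincubated 60 min at 34 °C in Krebs buffer, then superfused at 1 ml/min for 60 min. Two 5-min basal samples are collected into 0.1 M perchloric acid. Test compound (one concentration per slice, 0.3–30 μM) runs 30 min, then with 5 μM METH for 15 min, then alone for 20 min. Buffer-control and METH-control slices are included. Superfusate is ascorbate-oxidase treated and analysed by HPLC-electrochemical detection.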
# [3] = test system: fractional DOPAC release from rat striatal slice preparations; assay: Fractional DOPAC release from superfused striatal slices; assay type: cell-based; details: 30 min superfusion before METH, 0.3–30 μM
# Method in brief: as §1
# VMAT2 [4] = target: T1, VMAT2; assay type: biochemical
# DAT [5] = target: T2, DAT (Rattus norvegicus, UniProt P23977); assay: Inhibition of [3H]DA uptake at DAT in synaptosomal preparations; assay type: biochemical; details: read-out: DAT Ki value ([3H]DA uptake); synaptosomes
# Method in brief: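 Synaptosomes are preincubated with test compound (1 nM–100 μM) for 5 min at 34 °C, then placed on ice. [3H]DA is added from a 0.1 μM solution, followed by a further 10 min at 34 °C. Nonspecific uptake is defined with 10 μM nomifensine.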
# VMAT2 [6] = target: T1, VMAT2; assay: Kinetic analysis of inhibition of [3H]DA uptake at VMAT2; assay type: biochemical; details: for Vmax of [3H]DA uptake at VMAT2: analog at its Ki concentration, control 29.9±4.30; for Mechanism of VMAT2 inhibition: kinetic analysis of [3H]DA uptake
# Method in brief: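 Rat synaptic vesicle suspension was added to assay buffer containing inhibitor or buffer (control), plus [3H]DA across 0.001–5.0 μM. Incubation ran 8 min and was stopped by filtration, then filter-retained radioactivity was counted. Nonspecific uptake was defined with Ro4-1284 (10 μM).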
# METH addicts = details: ref NCT00439504; cited from earlier work
# rats = details: cited from earlier work
# Water solubility = assay type: physicochemical
# [7] = test system: METH-evoked DA release from striatal slices; details: ref Horton, Siripurapu, Norrholm, et al., 2011; cited from earlier work
# DAT [8] = target: T2, DAT; details: ref Miller et al., 2004; cited from earlier work
# SERT = details: ref Miller et al., 2004; cited from earlier work
# [9] = rat striatal vesicles, mean±SEM
# [10] = read-out: VMAT2 [3H]DA uptake Ki, rat striatal vesicles, 0.1 μM [3H]DA, mean±SEM
# T1 sequence (Q01827 whole entry, the tested form may be a part): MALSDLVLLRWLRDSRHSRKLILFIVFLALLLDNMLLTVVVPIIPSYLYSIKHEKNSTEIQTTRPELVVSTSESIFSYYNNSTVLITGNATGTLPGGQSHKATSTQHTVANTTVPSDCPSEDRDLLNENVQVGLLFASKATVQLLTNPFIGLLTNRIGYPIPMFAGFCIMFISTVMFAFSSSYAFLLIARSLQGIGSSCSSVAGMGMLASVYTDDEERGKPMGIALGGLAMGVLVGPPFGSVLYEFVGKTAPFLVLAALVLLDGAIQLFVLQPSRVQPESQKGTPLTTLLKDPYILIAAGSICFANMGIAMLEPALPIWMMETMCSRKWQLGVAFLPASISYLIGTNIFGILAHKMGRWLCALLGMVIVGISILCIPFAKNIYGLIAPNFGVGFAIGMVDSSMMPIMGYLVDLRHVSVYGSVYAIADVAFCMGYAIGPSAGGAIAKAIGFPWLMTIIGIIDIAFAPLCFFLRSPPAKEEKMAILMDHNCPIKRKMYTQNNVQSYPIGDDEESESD
# T2 sequence (P23977 whole entry): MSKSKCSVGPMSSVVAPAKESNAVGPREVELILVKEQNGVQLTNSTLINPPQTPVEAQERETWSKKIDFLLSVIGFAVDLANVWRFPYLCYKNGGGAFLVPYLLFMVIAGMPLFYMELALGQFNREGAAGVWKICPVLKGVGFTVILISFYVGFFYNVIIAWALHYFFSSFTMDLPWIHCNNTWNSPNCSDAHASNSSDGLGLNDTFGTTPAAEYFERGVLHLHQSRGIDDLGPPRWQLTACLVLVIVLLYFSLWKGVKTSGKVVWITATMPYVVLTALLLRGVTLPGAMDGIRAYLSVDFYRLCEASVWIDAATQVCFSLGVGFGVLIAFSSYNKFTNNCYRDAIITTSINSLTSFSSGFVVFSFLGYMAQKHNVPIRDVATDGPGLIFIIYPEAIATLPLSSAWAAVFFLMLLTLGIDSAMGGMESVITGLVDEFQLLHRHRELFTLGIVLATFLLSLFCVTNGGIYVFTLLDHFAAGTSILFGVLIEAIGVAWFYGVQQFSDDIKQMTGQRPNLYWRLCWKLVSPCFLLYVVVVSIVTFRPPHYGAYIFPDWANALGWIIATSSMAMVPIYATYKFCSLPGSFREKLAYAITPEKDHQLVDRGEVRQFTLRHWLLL
structure (smiles),measurement,setting,value
"c1ccc(C[C@H]2CC[C@@H](Cc3ccccc3)N2)cc1 [AV-2-192, cis-2,5-di(2-benzyl)-pyrrolidine]",Ki,VMAT2 [1],1.64 ± 0.12 µM
same,[3H]DTBZ binding Imax,VMAT2 [1],100%
same,Imax for inhibition of METH-evoked DA release,[2],55%
same,Effect of analog alone on fractional DA release,[2],did not alter fractional DA release
same,IC50,[2],5.2 µM
same,Lowest concentration to increase extracellular DOPAC,[3],3 µM
same,VMAT2 [3H]DA uptake Imax,VMAT2 [4]; [9],100%
same,Ki,VMAT2 [4]; read-out: Ki at the DA uptake site on VMAT2,< 0.01 µM
same,Ki,VMAT2 [4]; [10],0.0093 ± 0.00075 µM
same,Ki,DAT [5],2.63 µM
same,Vmax of [3H]DA uptake at VMAT2,VMAT2 [6],29.6 ± 7.28 pmol/min/mg
same,Mechanism of VMAT2 inhibition,VMAT2 [6],competitively inhibit; also recorded: Competitive
"CN1[C@@H](CC(=O)c2ccccc2)CCC[C@H]1C[C@H](O)c1ccccc1 [Lobeline, reference compound]",Safety in phase 1b clinical trials,METH addicts,safe
same,Effect on locomotor activity in response to METH,"rats; adult male rats, 3 mg/kg 10 min prior to METH 1 mg/kg, 10 consecutive days, ref Miller, Green, et al. (2000)",significantly reduced locomotor activity
"CN1C/C(=C\c2ccc(Cl)cc2Cl)C/C(=C/c2ccc(Cl)cc2Cl)C1 [UKMH-106, (3Z,5Z)-3,5-bis(2,4-dichlorobenzylidene)-1-methylpiperidine]",Water solubility (in words),Water solubility,improved water solubility
same,Inhibition of METH-evoked DA release (in words),[7],inhibited
"CN1C(/C=C\c2ccccc2)CCCC1/C=C\c1ccccc1 (stereo not drawn) [MTD, N-methyl-2,6-bis(cis-phenylethenyl) piperidine]",Fold higher affinity for DAT compared with lobeline,DAT [8],100 fold
same,Fold lower affinity for SERT compared with lobeline,SERT,6.5 fold
same,Water solubility (in words),Water solubility,limited solubility
"CN1[C@@H](CCc2ccccc2)CCC[C@H]1CCc1ccccc1 [Lobelane, N-methyl-2,6-bis(cis-phenylethyl)piperidine, reference compound]",Water solubility (in words),Water solubility,decreased water solubility
"COc1ccc(CC[C@H]2CCC[C@@H](CCc3ccc(OC)cc3)N2C[C@@H](O)CO)cc1 (relative stereo) [GZ-793A, (R)-3-[2,6-cis-di(4-methoxyphenethyl)piperidin-1-yl]propane-1,2-diol]",Effect on cue- and METH-induced reinstatement of METH-seeking,"rats; rats, 15 mg/kg, ref Alvers et al., 2012",decrease reinstatement
"Cl.c1ccc(CC[C@@H]2CC[C@H](CCc3ccccc3)N2)cc1 [AV-1-228, cis-2,5-di-(2-phenethyl)-pyrrolidine hydrochloride]",Ki,VMAT2 [1],2.66 ± 0.37 µM
same,[3H]DTBZ binding Imax,VMAT2 [1],100%
same,VMAT2 [3H]DA uptake Imax,VMAT2 [4]; [9],100%
same,Ki,VMAT2 [4]; [10],0.028 ± 0.001 µM
"CN1[C@@H](Cc2ccccc2)CC[C@H]1Cc1ccccc1 [AV-2-197, 1-methyl-cis-2,5-di(2-benzyl)-pyrrolidine]",Ki,VMAT2 [1],2.46 ± 0.42 µM
same,[3H]DTBZ binding Imax,VMAT2 [1],96±1%
same,Imax for inhibition of METH-evoked DA release,[2],63%
same,Effect of analog alone on fractional DA release,[2],did not alter fractional DA release
same,IC50,[2],4.2 µM
same,Lowest concentration to increase extracellular DOPAC,[3],10 µM
same,Increased affinity for the DA uptake site on VMAT2 compared with AV-1-229A,VMAT2 [4],14 orders-of-magnitude
same,VMAT2 [3H]DA uptake Imax,VMAT2 [4]; [9],100%
same,Ki,VMAT2 [4]; [10],0.019 ± 0.00091 µM
same,Ki,DAT [5],5.4 µM
same,Vmax of [3H]DA uptake at VMAT2,VMAT2 [6],22.0 ± 4.36 pmol/min/mg
same,Mechanism of VMAT2 inhibition,VMAT2 [6],competitively inhibit; also recorded: Competitive
